≈ marks a conversion by molar mass, not a printed value.
How the values were obtained:
UGT [1] = biological target: T1, UGT (Homo sapiens, UniProt O60656+O75310+O75795+P06133+P0DTE4+P0DTE5+P16662+P19224+P22309+P22310+P35503+P35504+P36537+P54855+Q6UWM9+Q9BY64+Q9HAW7+Q9HAW8+Q9HAW9); experiment: Microsomal stability in human liver microsomes assessed as UGT-mediated metabolism by measuring compound remaining at 5 uM and measured for 30 mins in presence of UDPGA by UPLC-MS/MS analysis (reference value: 100%); assay type: ADME; settings: read-out: Stability
Method in brief: (§1)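 Compound at 5 µM with 0.5 mg/mL liver microsomes in PBS. Phase I was started with 1 mM NADPH; phase II used 2 mM UDPGA. Diclofenac served as reference. Samples taken at 0, 15, 30 and 60 min were quenched in ice-cold acetonitrile, centrifuged at 4°C and analysed by LC-MS. Mean of at least two replicates ± SD.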

CYP450 [2] = biological target: T2, CYP450 (Homo sapiens, UniProt P04798+P05177+P05181+P08684+P10632+P10635+P11509+P11712+P13584+P20813+P20815+P20853+P24462+P24903+P33260+P33261+P51589+P78329+P98187+Q02928+Q08477+Q16678+Q16696+Q5TCH4+Q6VVX0+Q7Z449+Q8TAV3+Q96SQ9+Q9HB55); experiment: Microsomal stability in human liver microsomes assessed as CYP450-mediated metabolism by measuring compound remaining at 5 uM and measured for 30 mins in presence of NADPH by UPLC-MS/MS analysis (reference value: 100%); assay type: ADME; settings: read-out: Stability; method in brief: as §1
UGT [3] = biological target: T1, UGT; experiment: Microsomal stability in human liver microsomes assessed as UGT-mediated metabolism by measuring compound remaining at 5 uM and measured for 60 mins in presence of UDPGA by UPLC-MS/MS analysis (reference value: 100%); assay type: ADME; settings: read-out: Stability; method in brief: as §1
CYP450 [4] = biological target: T2, CYP450; experiment: Microsomal stability in human liver microsomes assessed as CYP450-mediated metabolism by measuring compound remaining at 5 uM and measured for 60 mins in presence of NADPH by UPLC-MS/MS analysis (reference value: 100%); assay type: ADME; settings: read-out: Stability; method in brief: as §1
UGT [5] = biological target: T1, UGT; experiment: Microsomal stability in human liver microsomes assessed as UGT-mediated metabolism by measuring compound remaining at 5 uM and measured for 15 mins in presence of UDPGA by UPLC-MS/MS analysis (reference value: 100%); assay type: ADME; settings: read-out: Stability; method in brief: as §1
CYP450 [6] = biological target: T2, CYP450; experiment: Microsomal stability in human liver microsomes assessed as CYP450-mediated metabolism by measuring compound remaining at 5 uM and measured for 15 mins in presence of NADPH by UPLC-MS/MS analysis (reference value: 100%); assay type: ADME; settings: read-out: Stability; method in brief: as §1
Staphylococcus aureus = experiment: Antibacterial activity against Staphylococcus aureus ATCC 6538 incubated for 24 hrs by resazurin dye based fluorimetric assay; assay type: functional, organism-based; settings: ATCC 6538, 24 h
Method in brief: (§2)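 Resazurin microtiter assay: compounds from 10 mM DMSO stock, twofold serial dilutions from 64 µM final in growth medium, in triplicate. Inoculum from frozen glycerol stocks. Exposure 24 h, or 7 days for Mtb H37Ra (7H9 + 0.5% glycerol + 10% OADC). Then 0.01% resazurin was added and plates were incubated at 37°C until pink. Fluorescence read at ex 550/em 590 nm; mean of triplicates.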

Streptococcus pneumoniae = experiment: Antibacterial activity against Streptococcus pneumoniae ATCC BAA-334 incubated for 24 hrs by resazurin dye based fluorimetric assay; assay type: functional, organism-based; settings: ATCC BAA-334, 24 h; method in brief: as §2
Klebsiella pneumoniae = experiment: Antibacterial activity against Klebsiella pneumoniae ATCC 13883 incubated for 24 hrs by resazurin dye based fluorimetric assay; assay type: functional, organism-based; settings: ATCC 13883, 24 h; method in brief: as §2
[7] = Antimycobacterial activity against Mycobacterium avium subsp. avium ATCC 25291 by resazurin dye based fluorimetric assay; assay type: functional
Method in brief: (§3)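 Resazurin microtiter method as for the bacterial panel. Mycobacteria grown in 7H9 with 10% OADC and 0.5% glycerol; for BCG, 0.05% Tween 80 replaced the glycerol. Cultures were sonicated and needle-passed to single cells. Incubation at 37°C, or 32°C for M. marinum. Fluorescence read at ex 550/em 590 nm; mean of triplicates.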

Mycobacterium marinum = experiment: Antimycobacterial activity against Mycobacterium marinum NCTC 2275 by resazurin dye based fluorimetric assay; assay type: functional, organism-based; method in brief: as §3
[8] = tested on: Mycobacterium tuberculosis; experiment: Antimycobacterial activity against Mycobacterium tuberculosis H37Ra lux incubated for 7 days by luminometric assay; assay type: functional, organism-based; settings: 168 h
Method in brief: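 Twofold serial dilutions in 7H9/OADC/glycerol, in triplicate, inoculated with a suspension of 10.000 RLU per mL. After 7 days, n-decanal (1% v/v in ethanol) was added and luminescence read. IC50 and MIC (90% growth reduction) were derived from the mean of triplicates.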

[9] = tested on: Mycobacterium tuberculosis; experiment: Antibacterial activity against Mycobacterium tuberculosis H37Ra ATCC 25177 incubated for 7 days by resazurin dye based fluorimetric assay; assay type: functional, organism-based; settings: H37Ra ATCC 25177, 168 h; method in brief: as §2
Escherichia coli = experiment: Antibacterial activity against Escherichia coli ATCC 8739 incubated for 24 hrs by resazurin dye based fluorimetric assay; assay type: functional, organism-based; settings: ATCC 8739, ATCC 8739, 24 h; method in brief: as §2
[10] = Cytotoxicity against mouse J774A.1 cells assessed as reduction in cell viability incubated for 24 hrs by neutral red uptake assay; assay type: cell-based, J774.A1
Method in brief: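 J774A.1 cells in DMEM + 10% iFCS, 37°C, 5% CO2, seeded at 40.000 cells/well and left overnight. Twofold dilutions from 128 µM final; 24 h exposure. Neutral red uptake for 3 h, dye extracted with 1:1 ethanol/acetic acid, OD read at 530 nm (reference 620 nm). CC50 = 50% reduction in uptake; mean of triplicates.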

UGT [11] = experiment: Microsomal stability in mouse liver microsomes assessed as UGT-mediated metabolism by measuring compound remaining at 5 uM and measured for 30 mins in presence of UDPGA by UPLC-MS/MS analysis (reference value: 100%); assay type: ADME; settings: read-out: Stability; method in brief: as §1
CYP450 [12] = experiment: Microsomal stability in mouse liver microsomes assessed as CYP450-mediated metabolism by measuring compound remaining at 5 uM and measured for 15 mins in presence of NADPH by UPLC-MS/MS analysis (reference value: 100%); assay type: ADME; settings: read-out: Stability; method in brief: as §1
Enterococcus faecium = experiment: Antibacterial activity against Enterococcus faecium ATCC 19434 incubated for 24 hrs by resazurin dye based fluorimetric assay; assay type: functional, organism-based; settings: ATCC 19434, 24 h; method in brief: as §2
CYP450 [13] = experiment: Microsomal stability in mouse liver microsomes assessed as CYP450-mediated metabolism by measuring compound remaining at 5 uM and measured for 30 mins in presence of NADPH by UPLC-MS/MS analysis (reference value: 100%); assay type: ADME; settings: read-out: Stability; method in brief: as §1
[14] = Selectivity index, ratio of […] for cytotoxicity against mouse J774A.1 cells; assay type: toxicity, cell-based; settings: read-out: Selectivity Index
UGT [15] = experiment: Microsomal stability in mouse liver microsomes assessed as UGT-mediated metabolism by measuring compound remaining at 5 uM and measured for 60 mins in presence of UDPGA by UPLC-MS/MS analysis (reference value: 100%); assay type: ADME; settings: read-out: Stability; method in brief: as §1
UGT [16] = experiment: Microsomal stability in mouse liver microsomes assessed as UGT-mediated metabolism by measuring compound remaining at 5 uM and measured for 15 mins in presence of UDPGA by UPLC-MS/MS analysis (reference value: 100%); assay type: ADME; settings: read-out: Stability; method in brief: as §1
CYP450 [17] = experiment: Microsomal stability in mouse liver microsomes assessed as CYP450-mediated metabolism by measuring compound remaining at 5 uM and measured for 60 mins in presence of NADPH by UPLC-MS/MS analysis (reference value: 100%); assay type: ADME; settings: read-out: Stability; method in brief: as §1
Pseudomonas aeruginosa = experiment: Antibacterial activity against Pseudomonas aeruginosa ATCC 9027 incubated for 24 hrs by resazurin dye based fluorimetric assay; assay type: functional, organism-based; settings: ATCC 9027, 24 h; method in brief: as §2

Row | SMILES | remaining at 0.5 h, 5 µM (UGT [1]) [%] | remaining at 0.5 h, 5 µM (CYP450 [2]) [%] | remaining at 1 h, 5 µM (UGT [3]) [%] | remaining at 1 h, 5 µM (CYP450 [4]) [%] | remaining at 0.25 h, 5 µM (UGT [5]) [%] | remaining at 0.25 h, 5 µM (CYP450 [6]) [%] | IC50 (Staphylococcus aureus) [µM] | IC50 (Streptococcus pneumoniae) [µM] | IC50 (Klebsiella pneumoniae) [µM] | IC50 [7] [µM] | IC50 (Mycobacterium marinum) [µM] | IC50 [8] [µM] | MIC90 [8] [µM] | IC50 [9] [µM] | also measured
1 | O=C(O)Cc1ccccc1Nc1c(Cl)cccc1Cl [DICLOFENAC] | 16 | 23 | 13 | 5 | 22 | 45 | – | – | – | – | – | – | – | – | –
2 | C[C@H]1c2cccc(O)c2C(=O)C2=C(O)[C@]3(O)C(=O)C(C(N)=O)=C(O)[C@@H](N(C)C)[C@@H]3[C@@H](O)[C@@H]21 [DOXYCYCLINE] | – | – | – | – | – | – | < 0.25 | > 0.25 | – | – | – | – | – | – | –
3 | O=C(O)c1cn(C2CC2)c2cc(N3CCNCC3)c(F)cc2c1=O [CIPROFLOXACIN] | – | – | – | – | – | – | – | – | < 0.25 | – | – | – | – | – | –
4 | COc1c(N2C[C@@H]3CCCN[C@@H]3C2)c(F)cc2c(=O)c(C(=O)O)cn(C3CC3)c12 [MOXIFLOXACIN] | – | – | – | – | – | – | – | – | – | 0.19 | 0.14 | – | – | – | –
5 | NNC(=O)c1ccncc1 [ISONIAZID] | – | – | – | – | – | – | – | – | – | – | – | 0.11 | 0.31 (≈ 0.0425 µg/mL) | < 0.25 | –
6 | O=C1C2=C(C(=O)c3c1cnc1cc(C(F)(F)F)ccc31)C1CCC2C1 (centres undefined) | 63 | 100 | 63 | 100 | 71 | 100 | > 64 | 32 to 64 | > 64 | 3.24 | 9 | 3.05 | 7.95 (≈ 2.73 µg/mL) | 2 to 4 | IC50 (Escherichia coli): > 64 µM; CC50 at 24 h [10]: 122 µM; remaining at 0.5 h, 5 µM (UGT [11]): 70%; remaining at 0.25 h, 5 µM (CYP450 [12]): 100%; IC50 (Enterococcus faecium): > 64 µM; remaining at 0.5 h, 5 µM (CYP450 [13]): 100%; selectivity ratio [14]: 15.4; remaining at 1 h, 5 µM (UGT [15]): 51%; remaining at 0.25 h, 5 µM (UGT [16]): 62%; remaining at 1 h, 5 µM (CYP450 [17]): 100%; IC50 (Pseudomonas aeruginosa): > 64 µM
